Assay results published in PubChem BioAssay.
Records with an inconclusive call do not appear.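 How the source made its calls, unless noted: active means inhibition over a set limit, the all-compound mean plus 3 SD, in both replicate runs; inconclusive means over that limit in just one replicate run; inactive means at or under that limit in both runs.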

Legend:
[1] = S. cerevisiae growth inhibition in permissive medium (OD615), pilot counter-assay for S. cerevisiae lifespan shortening project, permissive growth control (AID 705;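 active means growth inhibition above 25% in both replicates, a cutoff set 3 SD above the mean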); settings: OD615, 24 h, at 10 µM, stronger effect = higher value
Outline: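 System: S. cerevisiae with engineered DeaD lifespan system. Medium: SC raffinose/galactose permissive medium. Doses: single compound dose of 10 µM, 0.25% DMSO final. Schedule: 24 h exposure, 30 °C. Measured by: OD615 turbidity read. Read-out: growth inhibition.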

[2] = S. cerevisiae growth inhibition in restrictive medium, OD615, pilot screen, restrictive growth control, yeast lifespan reduction project (AID 706;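 active means growth inhibition above a set limit, 3 SD over mean compound inhibition, in both replicates, cut at about 43% in these data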;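 further: modified DeaD lifespan yeast strain shifted to restrictive glucose medium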); settings: OD615, 48 h, at 10 µM, stronger effect = higher value
Outline: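 Assay system – genetically modified Saccharomyces cerevisiae, DeaD replicative lifespan assay strain · Medium – CSMM-D glucose medium · Doses – 10 µM compound, 0.25% DMSO · Times – 4 h pre-incubation, 48 h exposure at 30 °C · Signal – optical density at 615 nm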

[3] = doxorubicin toxicity protection in MRP-1 cells – H69AR cells, CellTiter-Glo, duplicate, MRP-1 activator project, pilot screen (AID 807;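 active means viability increase at or above a cutoff of the median across tested compounds plus 3 SD, cut at about 8.5% in these data, passing the limit was not always enough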;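 further: compound pretreatment 18-22 h then 72 h combined with doxorubicin; 0% = doxorubicin alone and 100% = vehicle without doxorubicin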); settings: H69AR viability with doxorubicin, CellTiter-Glo luminescence; at 10 µM; stronger effect = higher value
[4] = viability of HCT116 without oncogenic beta-catenin – human colon tumor cells, pilot screen (AID 823;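 active means cell viability at or below a set limit in both duplicate runs, the limit being the all-compound median minus 4 SD, cut at about 23% in these data, passing the limit was not always enough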;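 further: 0% = wells killed by 20 µM Hyamine and 100% = untreated DMSO cell wells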); settings: HCT116 beta-catenin knockout viability, CellTiter-Glo, 60 h; at 10 µM; stronger effect = lower value
[5] = viability of PTEN-null HCT116 cells – cell-based, HCT116 clonal line, CellTiter-Glo, pilot screen (AID 824;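 active means viability at or below 27.92% in each of two runs, the all-compound median minus 4 SD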;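 further: 0% = 20 µM Hyamine control and 100% = vehicle cell control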); settings: HCT116 PTEN-deleted viability, 60 h, at 10 µM, stronger effect = lower value
[6] = RAM pathway blockade in budding yeast – dse1pr::URA3 reporter, 5-FOA selection, pilot screen (AID 869);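 further: 0% = DMSO wells with no growth and 100% = 10 µM 1-NA-PP1 with full growth; RAM network block rescues cells from 5-FOA so hits raise OD615 growth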; settings: S. cerevisiae dse1pr::URA3 5-FOA growth, OD615, 2 d; at 10 µM; stronger effect = higher value; strain carries analog-sensitive mutant Cbk1 kinase
[7] = RAM signaling pathway blockade in yeast – S. cerevisiae, Pdr1DBD-CYC8 efflux-inhibited sensitized strain, primary screen (AID 1298;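 active means RAM network inhibition above 8.4% in each of two replicates, 3 SD over the compound average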;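 further: 0% = DMSO untreated cells without growth and 100% = 10 µM 1-NA-PP1 full growth; higher means more yeast growth rescued from 5-FOA killing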); settings: S. cerevisiae cbk1-as DSE1-URA3 strain, 5-FOA growth OD615, 2 d; at 50 µM; stronger effect = higher value

CC(C)(C)NC(=O)CSc1nccn1Cc1ccccc1
inactive: growth inhibition [1] -11.7% | growth inhibition [2] -5.1% | viability increase [3] -1.52% | viability [4] 95.9% | viability [5] 93% | inhibition [6] 1.66% | RAM network inhibition [7] 4.82%

Cn1c(C(=O)N2CCN(Cc3ccccc3)CC2)cc2c(=O)n(C)c3ccccc3c21
inactive: growth inhibition [1] 7.94% | growth inhibition [2] 3.57% | viability increase [3] -4.21% | viability [4] 74.8% | viability [5] 74.8% | inhibition [6] 0.905% | RAM network inhibition [7] 1.37%

Cc1cc(C)nc(-n2nc(C)cc2NC(=O)CN2CCC(C)CC2)n1
inactive: growth inhibition [1] -0.83% | growth inhibition [2] 21.6% | viability increase [3] -5.27% | viability [4] 75.3% | viability [5] 85.5% | inhibition [6] 1.01% | RAM network inhibition [7] 2.91%

CCn1c(-c2ccccc2O)n[nH]c1=S
inactive: growth inhibition [1] 1.96% | growth inhibition [2] 25.6% | viability increase [3] -0.52% | viability [4] 93.7% | viability [5] 95.4% | inhibition [6] -0.54% | RAM network inhibition [7] 0.81%

CCC(=O)N=c1sc2c(C)cc(C)cc2n1CC(=O)OC
inactive: growth inhibition [1] -9.96% | growth inhibition [2] -16.1% | viability increase [3] -0.83% | viability [4] 92.4% | viability [5] 88.7% | inhibition [6] 1.55% | RAM network inhibition [7] 2.76%

CCOCCOCN(C#N)c1nc(OC)nc(N(C)C)n1
inactive: growth inhibition [1] -5.92% | growth inhibition [2] 0.69% | viability increase [3] 1.74% | viability [4] 102% | viability [5] 99.9% | inhibition [6] 0.555% | RAM network inhibition [7] 2.46%

COC(=O)C(CCSC)NC(=O)Cn1ncc2c(=O)oc3ccc(C)cc3c21 (configuration not stated)
inactive: growth inhibition [1] 6.62% | growth inhibition [2] -7.95% | viability increase [3] -3.14% | viability [4] 113% | viability [5] 91.3% | inhibition [6] 0.875% | RAM network inhibition [7] 1.93%

CCCCC(=O)Nc1ncc2c(n1)CC(C)(C)CC2=O
inactive: growth inhibition [1] -7.95% | growth inhibition [2] -5.04% | viability increase [3] -2.35% | viability [4] 96.1% | viability [5] 98.2% | inhibition [6] 2.94% | RAM network inhibition [7] 1.03%

Cc1cccc(NC(=O)Cn2cnc3sc(C)c(S(=O)(=O)N4CCC(C)CC4)c3c2=O)n1
inactive: growth inhibition [1] -9.9% | growth inhibition [2] -17.3% | viability increase [3] -1.12% | viability [4] 95.2% | viability [5] 99.1% | inhibition [6] 2.16% | RAM network inhibition [7] 9.71%

c1ccc2[nH]c(SCCN3CCOCC3)nc2c1
inactive: growth inhibition [1] -2.45% | growth inhibition [2] 8.19% | viability increase [3] -1.11% | viability [4] 98.9% | viability [5] 104% | inhibition [6] -0.025% | RAM network inhibition [7] 1.35%

CCCC(=O)Nc1nnc(-c2ccc(Cl)s2)o1
inactive: growth inhibition [1] -6.95% | growth inhibition [2] 2.92% | viability increase [3] -3.1% | viability [4] 95.6% | viability [5] 91.2% | inhibition [6] 1.61% | RAM network inhibition [7] 1.6%

C=CCn1c(CSc2nc3ccccc3s2)nnc1SCC(=O)OCC
inactive: growth inhibition [1] -1.57% | growth inhibition [2] 27.4% | viability increase [3] -0.04% | viability [4] 97.6% | viability [5] 101% | inhibition [6] -0.335% | RAM network inhibition [7] 9.66%

CC(C)N1C(=O)CCC1C(=O)NCc1ccccc1Cl (configuration not stated)
inactive: growth inhibition [1] -8.36% | growth inhibition [2] -6.72% | viability increase [3] -2.27% | viability [4] 96% | viability [5] 98.9% | inhibition [6] 1.68% | RAM network inhibition [7] 0.01%

COc1ccc(C)c2sc(=NC(=O)c3ccc(C#N)cc3)n(C)c12
inactive: growth inhibition [1] -5.79% | growth inhibition [2] -17.2% | viability increase [3] -3.95% | viability [4] 85.3% | viability [5] 81.6% | inhibition [6] 0.96% | RAM network inhibition [7] 1.83%

CCCCN(C)C(=O)c1c[nH]c2ccc(S(=O)(=O)N3CCOCC3)cc2c1=O
inactive: growth inhibition [1] -5.67% | growth inhibition [2] -15.5% | viability increase [3] 0.64% | viability [4] 109% | viability [5] 98.8% | inhibition [6] 2.05% | RAM network inhibition [7] 5.01%

CC(=O)n1c2ccccc2c2c1c1ccccc1n2C
inactive: growth inhibition [1] 10.6% | growth inhibition [2] 3.17% | viability increase [3] -4.83% | viability [4] 96% | viability [5] 82.6% | inhibition [6] 2.49% | RAM network inhibition [7] 2%

O=C(NCCc1ccccc1)C1CCN(S(=O)(=O)c2cccnc2)CC1
inactive: growth inhibition [1] -7.37% | growth inhibition [2] 0.25% | viability increase [3] -0.16% | viability [4] 104% | viability [5] 94.8% | inhibition [6] 1.88% | RAM network inhibition [7] 1.62%

CSc1cccc(NC(=O)CN2C(=O)c3ccccc3S2(=O)=O)c1
inactive: growth inhibition [1] -2.94% | growth inhibition [2] 3.68% | viability increase [3] -0.41% | viability [4] 106% | viability [5] 101% | inhibition [6] 0.095% | RAM network inhibition [7] 0.05%

NC(=O)c1ccsc1NC(=O)C1CCCCC1
inactive: growth inhibition [1] -3.66% | growth inhibition [2] -5.7% | viability increase [3] -0.9% | viability [4] 102% | viability [5] 101% | inhibition [6] 0.965% | RAM network inhibition [7] 0.22%

O=C(NCCN1CCN(C(=O)Nc2ccccc2)CC1)Nc1ccccc1
inactive: growth inhibition [1] -18.1% | growth inhibition [2] -32.9% | viability increase [3] -0.62% | viability [4] 107% | viability [5] 94.8% | inhibition [6] 1.63% | RAM network inhibition [7] 3%

Cc1cccc(C2Nc3ccccc3C(=O)N2c2ccccc2)n1 (configuration not stated)
inactive: growth inhibition [1] -13.9% | growth inhibition [2] -8.88% | viability increase [3] -2.08% | viability [4] 94.1% | viability [5] 101% | inhibition [6] 2.28% | RAM network inhibition [7] 2.46%

COc1ccc(NC(C)=O)cc1NC(=O)CSc1nnc(-c2ccncc2)n1C
inactive: growth inhibition [1] -5.57% | growth inhibition [2] -7.07% | viability increase [3] -1.99% | viability [4] 96.6% | viability [5] 106% | inhibition [6] 0.24% | RAM network inhibition [7] 0.2%

CCOC(=O)N1CCC(NC(=O)c2csc3c2CCCC3)CC1
inactive: growth inhibition [1] -3.1% | growth inhibition [2] -14.7% | viability increase [3] -2.82% | viability [4] 95.2% | viability [5] 93.6% | inhibition [6] 1.29% | RAM network inhibition [7] 3.9%

CC(=O)N1CCC(N(CCN2CCOCC2)C(=O)Nc2ccc(Cl)c(Cl)c2)CC1
inactive: growth inhibition [1] -8.97% | growth inhibition [2] -0.8% | viability increase [3] -1.49% | viability [4] 97% | viability [5] 95.6% | inhibition [6] 2.5% | RAM network inhibition [7] 1.45%

Nc1sc2c(c1C(=O)NC1CCS(=O)(=O)C1)CCCC2 (configuration not stated)
inactive: growth inhibition [1] -5.31% | growth inhibition [2] -3.38% | viability increase [3] 0.13% | viability [4] 93.3% | viability [5] 99.1% | inhibition [6] 1.67% | RAM network inhibition [7] 3.3%

COc1ccccc1C(=O)NCc1ccc2c(c1)OCO2
inactive: growth inhibition [1] -21.2% | growth inhibition [2] -10.3% | viability increase [3] 0.91% | viability [4] 107% | viability [5] 107% | inhibition [6] 0.52% | RAM network inhibition [7] 2.54%

O=C1CSC(=O)N1CC(O)COc1ccc(Cl)cc1 (configuration not stated)
inactive: growth inhibition [1] 0.955% | growth inhibition [2] -20.5% | viability increase [3] 3.19% | viability [4] 102% | viability [5] 91.9% | inhibition [6] 0.995% | RAM network inhibition [7] 1.1%

Nc1nc(Nc2cccc(F)c2)nc2ccccc12
inactive: growth inhibition [1] -11.6% | growth inhibition [2] -30.8% | viability increase [3] -5.76% | viability [4] 70.3% | viability [5] 67.6% | inhibition [6] 1.88% | RAM network inhibition [7] 4.92%

O=S(=O)(NCC(c1cccnc1)N1CCN(c2ccc(F)cc2)CC1)c1cccs1 (configuration not stated)
inactive: growth inhibition [1] -0.1% | growth inhibition [2] -0.165% | viability increase [3] -1.56% | viability [4] 87.9% | viability [5] 86.8% | inhibition [6] 2.22% | RAM network inhibition [7] 3.87%

Cc1onc(-c2ccccc2)c1C(=O)Nc1nnc(N2CCCCCC2)s1
inactive: growth inhibition [1] -15.2% | growth inhibition [2] -12% | viability increase [3] 2% | viability [4] 101% | viability [5] 87.5% | inhibition [6] 1.23% | RAM network inhibition [7] 3.72%

N#Cc1c(NC(=O)c2cc(C3CC3)on2)sc2c1CCC2
inactive: growth inhibition [1] -1.24% | growth inhibition [2] 5.11% | viability increase [3] -5.36% | viability [4] 38.9% | viability [5] 34.1% | inhibition [6] 3.44% | RAM network inhibition [7] -1.72%

COc1ccc2[nH]cc(CCNC(=O)C3CCCNC3=O)c2c1 (configuration not stated)
inactive: growth inhibition [1] -14.6% | growth inhibition [2] -16.5% | viability increase [3] -1.57% | viability [4] 104% | viability [5] 102% | inhibition [6] 0.15% | RAM network inhibition [7] 2.98%

CC(=O)C1(O)C(C)CC2C3CCC4CC(O)CCC4(C)C3=CCC21C (configuration not stated)
inactive: growth inhibition [1] -8.11% | growth inhibition [2] -5.04% | viability increase [3] -1.36% | viability [4] 97.2% | viability [5] 90.2% | inhibition [6] 0.305% | RAM network inhibition [7] 9.58%

Cc1cccc(OCc2nc(C#N)c(N3CC(C)CC(C)C3)o2)c1 (configuration not stated)
inactive: growth inhibition [1] 0.505% | growth inhibition [2] -2.89% | viability increase [3] 3.8% | viability [4] 63.5% | viability [5] 65.3% | inhibition [6] 1.85% | RAM network inhibition [7] 5.88%

CC1(C)CC2CC(C)(CN2C(=O)c2cc(-c3ccccc3O)on2)C1 (configuration not stated)
inactive: growth inhibition [1] -11.4% | growth inhibition [2] -4.57% | viability increase [3] -5.87% | viability [4] 75.5% | viability [5] 61.9% | inhibition [6] 2.44% | RAM network inhibition [7] 6.15%

Cc1ccccc1Nc1ncnc2c1cnn2-c1ccccc1
inactive: growth inhibition [1] -4.67% | growth inhibition [2] -4.63% | viability increase [3] -3.78% | viability [4] 86% | viability [5] 84.3% | inhibition [6] -0.23% | RAM network inhibition [7] -0.01%
